Laboratory results reported in ChEMBL document CHEMBL4270616, “Asymmetrical meta-methoxylated diarylpentanoids: Rational design, synthesis and anti-cancer evaluation in-vitro” (Eur J Med Chem, 2018).

Assays:
SW-620 [1] = assay: Cytotoxicity against human SW620 cells after 72 hrs by MTT assay; format: functional, cell-based; details: SW-620, 72 h
Outline: (§1)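 Tumour lines kept in DMEM with 10% FBS and 1% penicillin/streptomycin at 37°C, 5% CO2. Seeded at 1500-5000 cells/well by doubling time and size, 24 h, then compound in DMSO-containing medium (final DMSO 0.1%) for 72 h. MTT (5 mg/mL) 4 h at 37°C, DMSO solubilisation, absorbance at 570 nm.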

A549 [2] = assay: Cytotoxicity against human A549 cells after 72 hrs by MTT assay; format: functional, cell-based; details: A549, 72 h; outline: as §1
[3] = Cytotoxicity against human EJ28 cells after 72 hrs by MTT assay; format: functional, cell-based; details: EJ-28, 72 h; outline: as §1
HT-1080 [4] = assay: Cytotoxicity against human HT1080 cells after 72 hrs by MTT assay; format: functional, cell-based; details: HT-1080, 72 h; outline: as §1
MCF7 [5] = assay: Cytotoxicity against human MCF7 cells after 72 hrs by MTT assay; format: functional, cell-based; details: MCF7, 72 h; outline: as §1
NHDF = assay: Cytotoxicity against NHDF after 72 hrs by MTT assay; format: cell-based; details: Homo sapiens
Outline: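 NHDF grown in DMEM with 5% FBS at 37°C, 5% CO2. Seeded at 1500-5000 cells/well, 24 h, then compound added in DMSO-containing medium (final DMSO 0.1%) for 72 h. MTT (5 mg/mL in medium) added for 4 h at 37°C, formazan dissolved in DMSO, absorbance read at 570 nm.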

SW-620 [6] = assay: Cytotoxicity against human SW620 cells assessed as inhibition of cell proliferation at 20 uM after 72 hrs by MTT assay relative to control; format: functional; details: SW-620, 72 h
Outline: (§2)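 Single-concentration screen at 20 μM with 72 h exposure in DMEM with 10% FBS, final DMSO 0.1%. Read-out was MTT (5 mg/mL, 4 h, 37°C), DMSO solubilisation and absorbance at 570 nm, expressed as percent inhibition. Lines reaching a threshold percentage went on to IC50 determination.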

A549 [7] = assay: Cytotoxicity against human A549 cells assessed as inhibition of cell proliferation at 20 uM after 72 hrs by MTT assay relative to control; format: functional; details: A549, 72 h; outline: as §2
[8] = Cytotoxicity against human EJ28 cells assessed as inhibition of cell proliferation at 20 uM after 72 hrs by MTT assay relative to control; format: functional; details: EJ-28, 72 h; outline: as §2
HT-1080 [9] = assay: Cytotoxicity against human HT1080 cells assessed as inhibition of cell proliferation at 20 uM after 72 hrs by MTT assay relative to control; format: functional; details: HT-1080, 72 h; outline: as §2
MCF7 [10] = assay: Cytotoxicity against human MCF7 cells assessed as inhibition of cell proliferation at 20 uM after 72 hrs by MTT assay relative to control; format: functional; details: MCF7, 72 h; outline: as §2

SMILES	IC50 (SW-620 [1]) [µM]	IC50 (A549 [2]) [µM]	IC50 [3] [µM]	IC50 (HT-1080 [4]) [µM]	IC50 (MCF7 [5]) [µM]	IC50 (NHDF) [µM]	inhibition at 20 µM (SW-620 [6]) [%]	inhibition at 20 µM (A549 [7]) [%]	inhibition at 20 µM [8] [%]	inhibition at 20 µM (HT-1080 [9]) [%]	inhibition at 20 µM (MCF7 [10]) [%]
COc1cc(/C=C2\CCC/C(=C\c3ccc(OC)c(OC)c3)C2=O)cc(OC)c1	2.5	5.1	3	2.6	3.9	6.5	> 50	> 50	> 50	> 50	> 50
COc1cc(/C=C2\CCC/C(=C\c3cccc(OC)c3OC)C2=O)cc(OC)c1	3.8	10.2	3.6	4.5	1.7	13.1	> 50	> 50	> 50	> 50	> 50
COc1ccc(/C=C2\CCC/C(=C\c3ccc(OC)c(OC)c3)C2=O)cc1OC	4.5	8.5	3.5	3	13.5	9.7	> 50	> 50	> 50	> 50	> 50
COc1cccc(/C=C2\CCC/C(=C\c3cccc(Cl)c3)C2=O)c1OC	9.1	> 20	11.3	10.3	12	21.4	> 50	> 50	> 50	> 50	> 50
COc1ccc(/C=C2\CCC/C(=C\c3cccc(OC)c3OC)C2=O)cc1OC	6.4	14.4	6.6	6.4	6.5	14.9	> 50	> 50	> 50	> 50	> 50
COc1ccc(/C=C2\CCC/C(=C\c3cccc(Cl)c3Cl)C2=O)cc1OC	10.8	> 20	10.4	8.8	14.3	18.5	> 50	> 50	> 50	> 50	> 50
COc1cccc(/C=C2\CCC/C(=C\c3cc(OC)c(OC)c(OC)c3)C2=O)c1OC	2.5	5.9	2.4	2.3	1.4	7.9	> 50	> 50	> 50	> 50	> 50
COc1cccc(/C=C2\CCC/C(=C\c3ccc(Cl)cc3Cl)C2=O)c1OC	16.3	> 20	> 20	> 20	> 20	49.2	> 50	> 50	> 50	> 50	> 50
COc1ccc(/C=C2\CCC/C(=C\c3ccc(OC)c(OC)c3)C2=O)cc1	6.6	> 20	8.4	7.2	7.8	30.9	> 50	> 50	> 50	> 50	> 50
COc1cccc(/C=C2\CCC/C(=C\c3cc(Cl)cc(Cl)c3)C2=O)c1OC	5.5	12.5	7.5	6.1	4.3	21.6	> 50	> 50	> 50	> 50	> 50
COc1ccc(/C=C2\CCC/C(=C\c3ccc(Br)cc3)C2=O)cc1OC	5.2	16	7.1	4.3	6.9	13.1	> 50	> 50	> 50	> 50	> 50
COc1ccc(/C=C2\CCC/C(=C\c3cccc(OC)c3OC)C2=O)c(OC)c1	> 20	> 20	> 20	> 20	> 20	> 50	> 50	> 50	> 50	> 50	> 50
COc1ccc(/C=C2\CCC/C(=C\c3cccc(Cl)c3)C2=O)cc1OC	5.1	11	5.4	4.9	6	11.9	> 50	> 50	> 50	> 50	> 50
COc1ccc(/C=C2\CCC/C(=C\c3ccc(OC)c(OC)c3)C2=O)c(OC)c1	> 20	> 20	> 20	17.1	15.6	> 50	> 50	> 50	> 50	> 50	> 50
COc1ccc(/C=C2\CCC/C(=C\c3ccc(Cl)cc3)C2=O)cc1OC	5.9	10.1	5.7	4.8	6.3	11.2	> 50	> 50	> 50	> 50	> 50
COc1ccc(/C=C2\CCC/C(=C\c3ccc(O)c(Cl)c3)C2=O)cc1OC	7.1	> 20	8	7.6	12.3	21.9	> 50	> 50	> 50	> 50	> 50
COc1cccc(/C=C2\CCC/C(=C\c3ccc(OC)c(OC)c3)C2=O)c1	3.7	6.7	4.2	4.6	4.6	11.6	> 50	> 50	> 50	> 50	> 50
COc1cccc(/C=C2\CCC/C(=C\c3ccc(Cl)c(Cl)c3)C2=O)c1OC	10	> 20	12.1	10.8	9	25.5	> 50	> 50	> 50	> 50	> 50
COc1ccccc1/C=C1\CCC/C(=C\c2cccc(OC)c2OC)C1=O	> 20	> 20	16.6	14.1	12	31.3	> 50	> 50	> 50	> 50	> 50
COc1cccc(/C=C2\CCC/C(=C\c3ccccc3Cl)C2=O)c1OC	10.3	> 20	12	11.7	11.3	44.2	> 50	> 50	> 50	> 50	> 50
